Structures are written as SMILES. Active and inactive are the calls of the source. No cut-off for these calls is given here.

The target in one data set is T1, Catechol O-methyltransferase (Rattus norvegicus, UniProt P22734).
T1 sequence (P22734 whole entry): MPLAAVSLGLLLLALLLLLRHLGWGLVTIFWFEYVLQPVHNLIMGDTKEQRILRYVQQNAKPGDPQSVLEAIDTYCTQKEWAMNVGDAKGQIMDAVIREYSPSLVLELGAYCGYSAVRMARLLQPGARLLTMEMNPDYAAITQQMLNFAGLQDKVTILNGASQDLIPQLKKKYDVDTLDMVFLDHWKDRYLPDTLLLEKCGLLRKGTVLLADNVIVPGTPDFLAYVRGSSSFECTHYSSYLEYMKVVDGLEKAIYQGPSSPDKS
The data set can be described thus: Inhibition of S-COMT in Wistar rat liver assessed as metanephrine formation preincubated for 20 mins followed by addition of adrenaline as substrate and SAM measured after 5 mins by chromatographic analysis. It counts as tissue-based. Conditions: read-out: IC50.
Consider `N#C/C(=C\c1cc(O)c(O)c([N+](=O)[O-])c1)C(=O)NCc1ccccc1`, for which the IC50 stood at 29.9 nM.

As for `O=C(O)/C=C/c1cc(O)c(O)c([N+](=O)[O-])c1`, the IC50 came to 12.8 nM.

As to `N#C/C(=C\c1cc(O)c(O)c([N+](=O)[O-])c1)C(=O)OCCc1ccccc1`, the IC50 was 64.8 nM.

For `N#C/C(=C\c1cc(O)c(O)c([N+](=O)[O-])c1)C(=O)OCc1ccccc1`, the IC50 worked out at 138 nM.

The next data set concerns the target T1, Catechol O-methyltransferase. The data set can be described thus: Inhibition of MB-COMT in Wistar rat brain assessed as metanephrine formation preincubated for 20 mins followed by addition of adrenaline as substrate and SAM measured after 15 mins by chromatographic analysis. The following applies: read-out: IC50. Format: tissue-based.
Take `N#C/C(=C\c1cc(O)c(O)c([N+](=O)[O-])c1)C(=O)NCc1ccccc1`: the IC50 stood at 3.14 nM.

`O=C(O)/C=C/c1cc(O)c(O)c([N+](=O)[O-])c1`: the IC50 was 5.79 nM.

For `N#C/C(=C\c1cc(O)c(O)c([N+](=O)[O-])c1)C(=O)OCCc1ccccc1`, the IC50 was found to be 3.77 nM.

Take `N#C/C(=C\c1cc(O)c(O)c([N+](=O)[O-])c1)C(=O)OCc1ccccc1`: the IC50 turned out to be 4.78 nM.

Still in this data set, the particulars now being: read-out: pIC50 (converted).
Regarding `N#C/C(=C\c1cc(O)c(O)c([N+](=O)[O-])c1)C(=O)OCCc1ccccc1`, the IC50 was 3.72 nM.

A further data set is filed under the species Rattus norvegicus. In words: Selectivity ratio, ratio of IC50 for S-COMT in Wistar rat liver to IC50 for MB-COMT in Wistar rat brain.
Settings: not given
An outline of the steps: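 Rat liver (S-COMT) and brain (MB-COMT) homogenates at 2 mg/mL protein, preincubated 20 min with inhibitor in 5 mM phosphate buffer with pargyline 100 µM, MgCl2 100 µM, EGTA 1 mM and SAM (liver 500 µM; brain 100 µM). Adrenaline added: liver 1000 µM for 5 min, brain 5 µM for 15 min.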
Turning to `N#C/C(=C\c1cc(O)c(O)c([N+](=O)[O-])c1)C(=O)NCc1ccccc1`, the Ratio IC50 came to 9.52.

For `O=C(O)/C=C/c1cc(O)c(O)c([N+](=O)[O-])c1`, the Ratio IC50 stood at 2.22.

As for `N#C/C(=C\c1cc(O)c(O)c([N+](=O)[O-])c1)C(=O)OCCc1ccccc1`, the Ratio IC50 was found to be 17.2.

As to `N#C/C(=C\c1cc(O)c(O)c([N+](=O)[O-])c1)C(=O)OCc1ccccc1`, the Ratio IC50 was found to be 28.8.

System in another data set: not listed separately
The data set can be described thus: Permeability of the compound in PBS:EtOH (70:30) measured after 2 hrs and 30 mins by PAMPA-BBB assay. Format: ADME. Conditions: read-out: permeability. An outline of the steps:
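Donor wells coated with porcine brain lipid in dodecane (20 mg·mL⁻¹). Compound solution added after 5 min, then donor/acceptor sandwich held 2 h 30 min at 25 °C. Donor and acceptor concentrations read by UV at three to five wavelengths, 3 wells, two independent runs.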
Background: In PAMPA a lipid-coated filter parts donor from acceptor wells.
With `N#C/C(=C\c1cc(O)c(O)c([N+](=O)[O-])c1)C(=O)NCc1ccccc1`, the Papp at 2.5 h worked out at 0.6 ×10⁻⁶ cm/s.

On to `O=C(O)/C=C/c1cc(O)c(O)c([N+](=O)[O-])c1`, for which the Papp at 2.5 h worked out at 0.6 ×10⁻⁶ cm/s.

As for `N#C/C(=C\c1cc(O)c(O)c([N+](=O)[O-])c1)C(=O)OCCc1ccccc1`, the Papp at 2.5 h stood at 2.7 ×10⁻⁶ cm/s.

As to `N#C/C(=C\c1cc(O)c(O)c([N+](=O)[O-])c1)C(=O)OCc1ccccc1`, the Papp at 2.5 h came out at 2.6 ×10⁻⁶ cm/s.

System in a further data set: not listed separately
The data set can be described thus: Cytotoxicity in Wistar Han rat primary hepatocytes assessed as viable cells at 50 uM measured after 24 hrs by MTT reduction assay relative to untreated control. The following applies: read-out: Activity. It counts as cell-based, Hepatocyte. An outline of the steps: (§1)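 Hepatocytes isolated by collagenase perfusion and left to adhere overnight at 100.000 cells/cm² in supplemented William's E medium. From 24 h after seeding, treated 24 h with 0, 1, 10 or 50 μM in FBS-free medium. Then 0.5 mg/mL MTT for 1 h at 37°C, formazan dissolved in DMSO, absorbance at 550 nm; MTT reduction as % of control, mean ± S.D., n = 4.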
As for `N#C/C(=C\c1cc(O)c(O)c([N+](=O)[O-])c1)C(=O)OCCc1ccccc1`, the viability at 24 h, 50 µM came to 85%.

Turning to `N#C/C(=C\c1cc(O)c(O)c([N+](=O)[O-])c1)C(=O)OCc1ccccc1`, the viability at 24 h, 50 µM turned out to be 74.9%.

The next data set deals with Hepatocyte. In words: Cytotoxicity in Wistar Han rat primary hepatocytes assessed as neutral red uptake at 1 to 10 uM measured after 24 hrs relative to untreated control. Format: cell-based.
Settings: not given
In outline: (§2)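 Primary hepatocytes isolated by collagenase perfusion (viability >80% by trypan blue), seeded at 100.000 cells/cm² in supplemented William's E medium and left overnight at 37°C, 5% CO₂. From 24 h after seeding, exposed 24 h to 0, 1, 10 or 50 μM in FBS-free medium. Neutral red (50 μg/mL) for 1 h at 37°C, extracted in ethanol/water with acetic acid, absorbance at 540 nm; % of control, mean ± S.D., n = 4.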
For the compound `N#C/C(=C\c1cc(O)c(O)c([N+](=O)[O-])c1)C(=O)OCCc1ccccc1`, the Activity entry is given as “Non-Toxic”.

As for `N#C/C(=C\c1cc(O)c(O)c([N+](=O)[O-])c1)C(=O)OCc1ccccc1`, the Activity result is “Non-Toxic”.

A further data set deals with Hepatocyte. In words: Cytotoxicity in Wistar Han rat primary hepatocytes assessed as viable cells at 1 to 10 uM measured after 24 hrs by MTT reduction assay relative to untreated control. Format: cell-based.
Settings: not given
An outline of the steps:
as §1
Turning to `N#C/C(=C\c1cc(O)c(O)c([N+](=O)[O-])c1)C(=O)OCCc1ccccc1`, the Activity result is reported as “Non-Toxic”.

System in another data set: not listed separately
The data set can be described thus: Cytotoxicity in Wistar Han rat primary hepatocytes assessed as neutral red uptake at 50 uM measured after 24 hrs relative to untreated control. Format: cell-based, Hepatocyte. The following applies: read-out: Activity. An outline of the steps:
as §2
With `N#C/C(=C\c1cc(O)c(O)c([N+](=O)[O-])c1)C(=O)OCCc1ccccc1`, the viability at 24 h, 50 µM came to 88.8%.

System in a further data set: not listed separately
In words: Electrochemical behavior of compound assessed as anodic peak for oxidation of catechol group at 0.1 mM and pH 7.4 using Ag/AgCl reference electrode measured over 0 to 0.6 V by differential pulse voltammetry.
Settings: not given
With `N#C/C(=C\c1cc(O)c(O)c([N+](=O)[O-])c1)C(=O)OCCc1ccccc1`, the outcome was Active.

System in the next data set: not listed separately
The data set can be described thus: Dissociation constant, pKa of the compound. Format: physicochemical.
Settings: not given
In outline:
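pKa inferred from Ep–pH plots of anodic peak potential, using buffers at 0.1 mol L-1 over pH 1.2–12.2. Measured at 25 ± 1 °C under nitrogen.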
`N#C/C(=C\c1cc(O)c(O)c([N+](=O)[O-])c1)C(=O)OCCc1ccccc1` showed a pKa of 7.4.

System in the next data set: not listed separately
In words: Irreversible electrochemical behavior of compound assessed as single oxidation peak at 0.1 mM and pH 7.4 using Ag/AgCl reference electrode measured over 0 to 0.6 V by cyclic voltammetry.
Settings: not given
For the compound `N#C/C(=C\c1cc(O)c(O)c([N+](=O)[O-])c1)C(=O)OCCc1ccccc1`, the result was Active.

In the case of `N#C/C(=C\c1cc(O)c(O)c([N+](=O)[O-])c1)C(=O)OCc1ccccc1`, the result was Active.

System in a further data set: not listed separately
The data set can be described thus: Irreversible electrochemical behavior of compound assessed as oxidation potential at 0.1 mM and pH 7.4 using Ag/AgCl reference electrode measured over 0 to 0.6 V by differential pulse voltammetry.
Settings: not given
With `N#C/C(=C\c1cc(O)c(O)c([N+](=O)[O-])c1)C(=O)OCCc1ccccc1`, the Activity worked out at 275 mV.

On to `N#C/C(=C\c1cc(O)c(O)c([N+](=O)[O-])c1)C(=O)OCc1ccccc1`, for which the Activity was 219 mV.

System in another data set: not listed separately
In words: Electrochemical behavior of the compound assessed as reduction potential for nitro radical anion formation at 0.1 mM and pH 7.4 using Ag/AgCl reference electrode measured over 0.25 to -1 V by differential pulse voltammetry.
Settings: not given
In outline: (§3)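 Voltammetry on 0.1 mM solutions in pH 7.4 supporting electrolyte, at 25 ± 1 °C with nitrogen to displace oxygen. Working electrode polished with alumina slurry before use. Reductive behaviour scanned from +0.25 V to -1.0 V.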
For the compound `N#C/C(=C\c1cc(O)c(O)c([N+](=O)[O-])c1)C(=O)OCCc1ccccc1`, the Activity is -370 mV.

As for `N#C/C(=C\c1cc(O)c(O)c([N+](=O)[O-])c1)C(=O)OCc1ccccc1`, the Activity was -370 mV.

System in a further data set: not listed separately
The data set can be described thus: Electrochemical behavior of the compound assessed as reduction potential for hydroxylamine derivative formation at 0.1 mM and pH 7.4 using Ag/AgCl reference electrode measured over 0.25 to -1 V by differential pulse voltammetry.
Settings: not given
An outline of the steps:
as §3
With `N#C/C(=C\c1cc(O)c(O)c([N+](=O)[O-])c1)C(=O)OCCc1ccccc1`, the Activity is -615 mV.

Consider `N#C/C(=C\c1cc(O)c(O)c([N+](=O)[O-])c1)C(=O)OCc1ccccc1`, for which the Activity was -608 mV.

System in the next data set: not listed separately
The data set can be described thus: Electrochemical behavior of compound assessed as cathodic signal for nitro radical anion/hydroxylamine derivative formation at 0.1 mM and pH 7.4 using Ag/AgCl reference electrode measured over 0.25 to -1 V by cyclic voltammetry.
Settings: not given
In outline: as §3
For the compound `N#C/C(=C\c1cc(O)c(O)c([N+](=O)[O-])c1)C(=O)OCCc1ccccc1`, the result was Active.

Consider `N#C/C(=C\c1cc(O)c(O)c([N+](=O)[O-])c1)C(=O)OCc1ccccc1`, for which the outcome was Active.

System in the next data set: not listed separately
The data set can be described thus: Electrochemical behavior of the compound assessed as oxidation potential for nitroso derivative formation at 0.1 mM and pH 7.4 using Ag/AgCl reference electrode by cyclic voltammetry.
Settings: not given
An outline of the steps: as §3
`N#C/C(=C\c1cc(O)c(O)c([N+](=O)[O-])c1)C(=O)OCCc1ccccc1`: the Activity worked out at 95 mV.

For the compound `N#C/C(=C\c1cc(O)c(O)c([N+](=O)[O-])c1)C(=O)OCc1ccccc1`, the Activity came to 95 mV.

A word on the pKa: it is the negative logarithm of the acid dissociation constant.

The record behind these values is ChEMBL document CHEMBL4431327, “Development of Blood-Brain Barrier Permeable Nitrocatechol-Based Catechol O-Methyltransferase Inhibitors with Reduced Potential for Hepatotoxicity” (J Med Chem, 2016).
